The M2OR odorant receptor database

What was measured:
Conditions in all cases: stereoisomer not certain
OR6P1 (Homo sapiens) = molecular target: T1, OR6P1 (Homo sapiens) (UniProt Q8NGX9)
T1 sequence (whole entry): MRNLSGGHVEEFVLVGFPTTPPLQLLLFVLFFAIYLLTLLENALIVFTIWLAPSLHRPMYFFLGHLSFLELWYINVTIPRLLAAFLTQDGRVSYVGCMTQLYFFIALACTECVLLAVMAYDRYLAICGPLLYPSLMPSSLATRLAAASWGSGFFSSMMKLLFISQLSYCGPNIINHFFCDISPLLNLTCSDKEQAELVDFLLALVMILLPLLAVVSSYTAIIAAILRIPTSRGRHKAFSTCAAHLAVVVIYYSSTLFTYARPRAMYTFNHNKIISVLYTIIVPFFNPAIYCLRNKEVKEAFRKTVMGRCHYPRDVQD
How it was run: (§1)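 Values were gathered from published papers (main text and supplementary material), with extra details requested from the original authors when needed, and checked for typos and inconsistencies. Each receptor–molecule pair is called responsive (active) if the original authors judged the measured signal statistically different from baseline, and non-responsive (inactive) otherwise. Assay methods varied by source, often transient mammalian cell-line luciferase assays. Recorded details include cell line, G-protein, co-transfected protein and tags.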

OR6N1 (Homo sapiens) = OR6N1 (Homo sapiens) (UniProt Q8NGY5)
Chain of OR6N1 (Homo sapiens) (Q8NGY5 whole entry): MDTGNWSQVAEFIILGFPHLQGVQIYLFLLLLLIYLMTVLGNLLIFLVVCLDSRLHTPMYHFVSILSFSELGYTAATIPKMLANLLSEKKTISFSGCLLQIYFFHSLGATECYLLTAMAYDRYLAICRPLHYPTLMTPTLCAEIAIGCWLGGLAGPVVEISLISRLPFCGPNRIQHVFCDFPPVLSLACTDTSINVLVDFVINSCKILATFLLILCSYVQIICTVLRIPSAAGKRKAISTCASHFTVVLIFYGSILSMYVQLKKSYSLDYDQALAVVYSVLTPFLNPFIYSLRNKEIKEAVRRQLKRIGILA
How it was run: as §1

OR6N2 (Homo sapiens) = OR6N2 (Homo sapiens) (UniProt Q8NGY6)
Chain of OR6N2 (Homo sapiens) (Q8NGY6 whole entry): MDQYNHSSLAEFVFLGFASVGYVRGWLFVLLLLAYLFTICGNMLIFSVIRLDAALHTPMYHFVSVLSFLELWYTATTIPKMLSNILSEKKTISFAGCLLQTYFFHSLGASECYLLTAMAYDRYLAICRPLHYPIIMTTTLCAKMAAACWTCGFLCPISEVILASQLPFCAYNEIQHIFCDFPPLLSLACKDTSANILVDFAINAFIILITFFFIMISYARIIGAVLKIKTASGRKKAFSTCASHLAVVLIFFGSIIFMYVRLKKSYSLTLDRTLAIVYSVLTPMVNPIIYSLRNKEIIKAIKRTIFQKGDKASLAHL
How it was run: as §1

OR6Q1 (Homo sapiens) = OR6Q1 (Homo sapiens) (UniProt Q8NGQ2)
Chain of OR6Q1 (Homo sapiens) (Q8NGQ2 whole entry): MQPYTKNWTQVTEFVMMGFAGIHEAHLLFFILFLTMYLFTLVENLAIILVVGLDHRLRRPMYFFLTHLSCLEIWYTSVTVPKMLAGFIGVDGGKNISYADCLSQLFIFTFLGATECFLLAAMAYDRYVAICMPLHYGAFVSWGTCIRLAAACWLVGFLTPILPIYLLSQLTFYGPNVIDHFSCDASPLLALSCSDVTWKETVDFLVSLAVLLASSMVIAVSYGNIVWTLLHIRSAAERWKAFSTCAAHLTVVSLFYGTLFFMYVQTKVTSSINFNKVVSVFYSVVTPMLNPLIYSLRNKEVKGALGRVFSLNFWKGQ
How it was run: as §1

OR6S1 (Homo sapiens) = OR6S1 (Homo sapiens) (UniProt Q8NH40)
Chain of OR6S1 (Homo sapiens) (Q8NH40 whole entry): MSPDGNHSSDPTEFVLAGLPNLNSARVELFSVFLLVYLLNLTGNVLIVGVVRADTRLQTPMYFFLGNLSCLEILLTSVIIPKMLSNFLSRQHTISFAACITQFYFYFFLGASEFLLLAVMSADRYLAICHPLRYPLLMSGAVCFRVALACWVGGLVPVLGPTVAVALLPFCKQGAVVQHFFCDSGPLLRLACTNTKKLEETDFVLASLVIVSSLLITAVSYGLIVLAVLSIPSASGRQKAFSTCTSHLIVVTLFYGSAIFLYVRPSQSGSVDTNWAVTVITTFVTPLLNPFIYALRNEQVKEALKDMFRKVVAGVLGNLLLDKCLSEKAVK
How it was run: as §1

OR6T1 (Homo sapiens) = OR6T1 (Homo sapiens) (UniProt Q8NGN1)
Chain of OR6T1 (Homo sapiens) (Q8NGN1 whole entry): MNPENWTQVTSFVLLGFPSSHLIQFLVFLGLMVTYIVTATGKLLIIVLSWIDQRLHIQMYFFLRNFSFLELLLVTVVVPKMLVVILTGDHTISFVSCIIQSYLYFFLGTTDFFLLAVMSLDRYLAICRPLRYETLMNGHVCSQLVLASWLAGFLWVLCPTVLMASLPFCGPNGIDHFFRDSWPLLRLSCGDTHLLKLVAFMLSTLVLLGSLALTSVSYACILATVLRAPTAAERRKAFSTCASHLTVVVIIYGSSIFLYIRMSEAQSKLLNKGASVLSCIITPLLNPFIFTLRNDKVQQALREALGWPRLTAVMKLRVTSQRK
How it was run: as §1

OR6V1 (Homo sapiens) = OR6V1 (Homo sapiens) (UniProt Q8N148)
Chain of OR6V1 (Homo sapiens) (Q8N148 whole entry): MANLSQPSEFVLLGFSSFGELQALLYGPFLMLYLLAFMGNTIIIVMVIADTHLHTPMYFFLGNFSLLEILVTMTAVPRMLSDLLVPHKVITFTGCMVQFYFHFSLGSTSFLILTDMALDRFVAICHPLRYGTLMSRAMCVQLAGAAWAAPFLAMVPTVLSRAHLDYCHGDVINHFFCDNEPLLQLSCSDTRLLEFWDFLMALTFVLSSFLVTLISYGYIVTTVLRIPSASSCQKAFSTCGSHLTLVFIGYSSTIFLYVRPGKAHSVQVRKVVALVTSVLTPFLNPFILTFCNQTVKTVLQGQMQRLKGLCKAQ
How it was run: as §1

OR6M1 T276K = tested on: OR6M1 T276K
Chain of OR6M1 T276K (as listed by the source, stated change not applied): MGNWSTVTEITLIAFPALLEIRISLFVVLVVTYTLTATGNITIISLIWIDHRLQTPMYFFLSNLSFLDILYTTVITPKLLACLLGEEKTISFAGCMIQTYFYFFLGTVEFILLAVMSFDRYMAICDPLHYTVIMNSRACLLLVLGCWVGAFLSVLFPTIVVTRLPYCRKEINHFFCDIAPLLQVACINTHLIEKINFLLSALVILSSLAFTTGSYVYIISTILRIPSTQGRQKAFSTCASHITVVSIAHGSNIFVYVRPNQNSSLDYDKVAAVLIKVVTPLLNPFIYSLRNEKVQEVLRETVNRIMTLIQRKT
How it was run: as §1

OR6S1 T42I V156I = tested on: OR6S1 T42I V156I
How it was run: as §1

OR6T1 N2D = tested on: OR6T1 N2D
Chain of OR6T1 N2D (as listed by the source): as the sequence (Q8NGN1 whole entry) above, with N2D counted along it
How it was run: as §1

Measured: odorant receptor agonist call

COc1ccc(C=O)cc1
active: OR6P1 (Homo sapiens)

Cc1c([N+](=O)[O-])c(C)c([N+](=O)[O-])c(C(C)(C)C)c1[N+](=O)[O-]
not listed: OR6M1 T276K | OR6S1 T42I V156I | OR6T1 N2D
inactive: all other assays above

C=CCOC(=O)Cc1ccccc1
inactive: all assays above
